The source of these data is ChEMBL document CHEMBL3124914, “Cytotoxic clerodane diterpenes from Zuelania guidonia” (J Nat Prod, 2014).

Assay [1] can be described thus: Cytotoxicity against human MIAPaCa2 cells assessed as cell viability after 24 hrs by MTT assay. Type of assay: functional, cell-based. As to conditions: MIA PaCa-2, 24 h. In a few lines:
(§1)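 Cells kept at 37 °C, 5% CO2 in RPMI 1640 with 10% heat-inactivated FBS, […] streptomycin, and 100 U/mL penicillin. Seeding per well: 1.2 × 10^4 for MIA-PaCa-2, 4 × 10^4 for CCRF-CEM and CEM-ADR5000, and 2 × 10^5 for PBMCs from healthy donors. Compounds were given in DMSO (0.1% DMSO solvent control) at various concentrations for 24 h. Read-out was MTT, and IC50 was taken by nonlinear regression.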
Background: Formazan colour is commonly taken as a measure of viable cells.

A short description of assay [2]: Cytotoxicity against human CEM/ADR5000 cells assessed as cell viability after 24 hrs by MTT assay. Type of assay: functional, cell-based. The conditions noted are these: ADR5000, 24 h. The essentials:
as §1

Assay [3] has as its system PBMC. Briefly: Cytotoxicity against human PBMC assessed as cell viability after 24 hrs by MTT assay. The assay is classed as cell-based. In a few lines:
as §1

In assay [4] the test system is CCRF-CEM. Briefly: Cytotoxicity against human CCRF-CEM cells assessed as cell viability after 24 hrs by MTT assay. Type of assay: functional, cell-based. The essentials:
as §1

As for `C=CC(=C)CC[C@]1(C)[C@H](C)C[C@H](O)[C@@]23C(=C[C@@H](OC(=O)/C=C/c4ccccc4)C[C@@H]12)[C@@H](OC(C)=O)O[C@H]3OC(C)=O` (relative stereo), the IC50 was 4.6 µM in assay [1], 4.6 µM in assay [2], greater than 10 µM in assay [3] and 1.6 µM in assay [4].

Take `C=CC(=C)CC[C@]1(C)[C@H](C)C[C@H](OC(=O)CC(O)CCCCCCCCC)[C@@]23C(=C[C@H](O)C[C@@H]12)[C@@H](OC(C)=O)O[C@H]3OC(C)=O` (relative stereo): the 50% inhibitory concentration (IC50) in assay [1] was 7.4 µM; in assay [2] it was 5.7 µM; in assay [3], greater than 10 µM; in assay [4] it was 2.5 µM.

As to `C=CC(=C)[C@H](O)C[C@]1(C)[C@H](C)C[C@H](OC(=O)CC(O)CCCCCCCCC)[C@@]23C(=C[C@H](O)C[C@@H]12)[C@@H](OC(C)=O)O[C@H]3OC(C)=O` (relative stereo), the 50% inhibitory concentration (IC50) in assay [1] is greater than 10 µM; in assay [2], greater than 10 µM; in assay [3] it was greater than 10 µM; in assay [4], 5.5 µM.

For `CC(=O)O[C@H]1O[C@@H](OC(C)=O)[C@]23C1=C[C@H](O)C[C@H]2[C@](C)(CCC1=CCOOC1)[C@H](C)C[C@@H]3OC(=O)/C=C/c1ccccc1` (relative stereo), the IC50 in assay [1] was 6.9 µM; in assay [2], 7.5 µM; in assay [3], greater than 10 µM; in assay [4], 1.9 µM.

With `C=CC(=C)[C@@H](O)C[C@]1(C)[C@H](C)C[C@H](OC2OC[C@@H](O)[C@H](O)[C@H]2O)[C@@]23C(=C[C@H](OC(=O)CCCCCCCCC)C[C@@H]12)[C@@H](OC(C)=O)O[C@H]3OC(C)=O` (relative stereo), the IC50 is greater than 10 µM in assay [1], greater than 10 µM in assay [2], greater than 10 µM in assay [3] and 9.1 µM in assay [4].

`CCCCCCCCCC(=O)O[C@H]1C=C2[C@@H](OC(C)=O)O[C@@H](OC(C)=O)[C@]23[C@@H](OC2OC[C@@H](O)[C@H](O)[C@H]2O)C[C@@H](C)[C@@](C)(C[C@H](O)C2=CCOOC2)[C@@H]3C1` (relative stereo): the IC50 in assay [1] is greater than 10 µM; in assay [2], greater than 10 µM; in assay [3] it was greater than 10 µM; in assay [4] it was 8 µM.

With `CCCCCCCCCC(=O)O[C@H]1C=C2[C@@H](OC(C)=O)O[C@@H](OC(C)=O)[C@]23[C@@H](OC2OC[C@@H](O)[C@H](O)[C@H]2O)C[C@@H](C)[C@@](C)(C[C@@H](O)C2=CCOOC2)[C@@H]3C1` (relative stereo), the 50% inhibitory concentration (IC50) is greater than 10 µM in assay [1], greater than 10 µM in assay [2], greater than 10 µM in assay [3] and 8.4 µM in assay [4].

`C=CC(=C)CC[C@]1(C)[C@H](C)CC[C@@]23C(=CC(=O)C[C@@H]12)[C@@H](OC(C)=O)O[C@H]3OC(C)=O` (relative stereo): the IC50 in assay [1] is greater than 10 µM; in assay [2] it was greater than 10 µM; in assay [3], greater than 10 µM; in assay [4] it was 9.5 µM.

Turning to `C=CC(=C)CC[C@]1(C)[C@H](C)C[C@H](OC(=O)/C=C/c2ccccc2)[C@@]23C(=C[C@H](O)C[C@@H]12)[C@@H](OC(C)=O)O[C@H]3OC(C)=O` (relative stereo), the IC50 in assay [1] is greater than 10 µM; in assay [2], 8.6 µM; in assay [3], greater than 10 µM; in assay [4], 5.3 µM.

On to `CC[C@@]1(O)C(=O)OCc2c1cc1n(c2=O)Cc2cc3ccccc3nc2-1` [CAMPTOTHECIN], for which the half-maximal inhibitory concentration (IC50) in assay [1] is greater than 10 µM; in assay [2], 0.3 µM; in assay [3] it was greater than 10 µM; in assay [4], 0.08 µM.

Consider `COc1cccc2c1C(=O)c1c(O)c3c(c(O)c1C2=O)C[C@@](O)(C(=O)CO)C[C@@H]3O[C@H]1C[C@H](N)[C@H](O)[C@H](C)O1` [DOXORUBICIN], for which the IC50 was 4.8 µM in assay [1], greater than 10 µM in assay [2], greater than 10 µM in assay [3] and 0.5 µM in assay [4].

By IC50 is commonly meant the point on the concentration scale where inhibition reaches its midpoint.
